The text below walks through data of paper PMC6261781 (Cell chemical biology, 2018).

The structures appear in SMILES notation. Counter-ions that a name gives are not always drawn.

A short description of series [1]: in vitro. It counts as cell-based, human. The note with it: human.
For series [2], the system named is MT-4 cells. Description: in vitro. It counts as cell-based, human. The following applies: for S.I. with (CC50/IC50^WT): CC50 in MT-4 / IC50 against HIV-1^WT.
For series [3], the system named is HIV-1^WT. The series is described as follows: Anti-HIV-1 MTT assay. It counts as cell-based. The following applies: read-out: Anti-HIV-1 IC50 against HIV-1^WT, MT-4 cells, mean ± 1 S.D. (Tetrazolium dyes change colour on reduction, which living cells bring about.)
Series [4] concerns HIV-1. The following applies: ref Takamatsu et al., 2015; cited from earlier work.
The test system of series [5] is HBV. The note with it: ref Takamatsu et al., 2015; cited from earlier work.
The test system of series [6] is HIV-1^67-75. The series is described as follows: Anti-HIV-1 MTT assay in MT-4 cells. It counts as cell-based.
The subject of series [7] is HIV-1EFdA^R. Description: p24 assay using MT-4 cells. It counts as cell-based. The note with it: for Activity against HIV-1EFdA^R (in words) / Fold change of IC50 against HIV-1EFdA^R compared with HIV-1^WT: p24 assay, MT-4 cells; for Activity against HIV-1EFdA^R (in words): concentrations up to 1 μM; for IC50: Human immunodeficiency virus 1, MT4, read-out: IC50 against HIV-1EFdA^R. The method, boiled down:
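MT-4 cells (RPMI 1640, 10% FCS, 37°C, 5% CO2) infected with a recombinant HIV-1NL4-3-based clone and cultured 5 days with test compound. Supernatant p24 was measured by chemiluminescent enzyme immunoassay, and signal (cps) was converted to ng/ml against a 2-fold serial-dilution p24 standard curve. Run in triplicate in two or three independent experiments; IC50 was calculated per experiment and averaged.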

Series [8] deals with HIV-1 with I142V, T165R, and M184V in RT. The note with it: ref Kawamoto et al., 2008; cited from earlier work.
Series [9] concerns HIV-1^M184V. The following applies: ref Kawamoto et al., 2008; Maeda et al., 2014; cited from earlier work.
The conditions of series [10]: 10-mg single dose in humans; ref Grobler et al., CROI. Abstr. 98, 2016; cited from earlier work.
The subject of series [11] is HIV-1^K65R. The series is described as follows: Anti-HIV-1 MTT assay in MT-4 cells. It counts as cell-based.
Series [12] relates to HIV-1^T215F. Description: Anti-HIV-1 MTT assay in MT-4 cells. It counts as cell-based.
Series [13] deals with HIV-1^M184V. The series is described as follows: Anti-HIV-1 MTT assay in MT-4 cells. It counts as cell-based.
For series [14] the following is noted: ref Nakata et al., 2007; cited from earlier work.

For orientation: CC50 means the concentration that lowers cell viability or growth by half. What is called IC50 is the concentration that gives 50% inhibition. In series [1], `Cc1cn([C@H]2C[C@H](N=[N+]=[N-])[C@@H](CO)O2)c(=O)[nH]c1=O` [AZT, zidovudine, reference compound] showed a CC50 of over 100 µM. For the same compound, the “S.I. with (CC50/IC50^WT)” value in series [2] is > 2,670. The IC50 in series [3] was found to be 0.0374 ± 0.0075 µM.
In the case of `N#C[C@]1(CO)O[C@@H](n2cnc3c(=O)[nH]c(N)nc32)C[C@@H]1O` [CdG, reference compound], in [4], the “Anti-HIV-1 activity (in words)” value was “sub nano molar”. Also, the “Anti-HBV activity (in words)” value in series [5] is reported as “sub nano molar”.
In series [1], `Nc1nc(N)c2ncn([C@H]3C[C@H](O)[C@](CO)(CF)O3)c2n1` [FMAdA, 4′-fluoromethyl-2-amino-2′-deoxyadenosine] displayed a cytotoxic concentration (CC50) of 22.2 ± 4.1 µM. Further, in series [2], the “S.I. with (CC50/IC50^WT)” value is reported as 7,400.
For `Nc1ccn([C@H]2C[C@H](O)[C@](CO)(CF)O2)c(=O)n1` [FMdC, 4′-fluoromethyl-2′-deoxycytidine], in that order: 4 µM and 120.
`C[C@]1(CO)O[C@@H](n2cnc3c(O)nc(N)nc32)C[C@@H]1O` [MdG, 4′-methyl-2′-deoxyguanosine]: the CC50 in [1] came out at 4.6 ± 0.6 µM. In addition, the “S.I. with (CC50/IC50^WT)” value in series [2] worked out at 25.
The like results for `C[C@]1(CO)O[C@@H](n2cnc3c(N)nc(N)nc32)C[C@@H]1O` [MAdA, 4′-methyl-2-amino-2′-deoxyadenosine] were, in that order, 4 ± 0.3 µM and 15.
Regarding `Nc1nc(NC2CC2)c2ncn([C@H]3C=C[C@@H](CO)C3)c2n1` [ABC, abacavir, reference compound], the CC50 in series [1] was over 100 µM. In [2], the “S.I. with (CC50/IC50^WT)” value was over 380. Also, the IC50 in series [6] (Human immunodeficiency virus 1, MT4, read-out: IC50 against HIV-1^67-75) is over 1 µM; in series [3] it was 0.263 ± 0.0076 µM.
Consider `C#C[C@]1(CO)O[C@@H](n2ccc(N)nc2=O)C[C@@H]1O` [EdC, 4′-ethynyl-2′-deoxycytidine], for which, in series [7], the “Activity against HIV-1EFdA^R (in words)” value was “favorable activity”.
For `CC[C@]1(CO)O[C@@H](n2cnc3c(N)nc(N)nc32)C[C@@H]1O` [EtAdA, 4′-ethyl-2-amino-2′-deoxyadenosine], in series [1], the half-maximal cytotoxic concentration (CC50) came out at 35.9 ± 3.1 µM. The “S.I. with (CC50/IC50^WT)” value in series [2] is 4,030.
Turning to `CC(C)OC(=O)OCOP(=O)(CO[C@H](C)Cn1cnc2c(N)ncnc21)OCOC(=O)OC(C)C` [TDF, tenofovir disoproxil fumarate, reference compound], in series [1], the CC50 came out at 39.4 ± 7.3 µM. Also, the “S.I. with (CC50/IC50^WT)” value in series [2] stood at 190. Besides, in series [3], the IC50 came out at 0.204 ± 0.127 µM.
`C#C[C@]1(CO)O[C@@H](n2cnc3c(N)nc(F)nc32)C[C@@H]1O` [EFdA, 4′-ethynyl-2-fluoro-2′-deoxyadenosine] gave a CC50 in [1] of 19.2 ± 6 µM. Moreover, the “S.I. with (CC50/IC50^WT)” value in series [2] is on record as 64,000. Moreover, in series [8], the “Resistance, fold change compared with HIV-1^WT” value is listed as 22 fold. The “Anti-HBV activity (in words)” value in series [5] is listed as “minor anti-HBV activity”. Also, the “Fold decrease in activity against HIV-1^M184V (previous observation)” value in series [9] is on record as ~ 6 fold. For the same compound, in series [7], the IC50 worked out at 0.042 µM, the “Fold change of IC50 against HIV-1EFdA^R compared with HIV-1^WT” value came out at 52 fold and the “Activity against HIV-1EFdA^R (in words)” value is recorded as “favorable activity”. Moreover, the “Time with concentrations exceeding projected efficacious concentrations” value in [10] is on record as “at least 7 days”.
On to `Cc1cn(C2CC(O)C(C#N)(CO)O2)c(=O)[nH]c1=O` (stereo not shown) [CdT, 4′-cyano-2′-deoxythymidine], for which, in series [2], the “S.I. with (CC50/IC50^WT)” value was > 1,100. Besides, in [2] (read-out: CC50 in MT-4, MT-4 cells, 7 days of culture), the CC50 was over 10 µM. Besides, the “Fold change of IC50 against HIV-1^K65R compared with HIV-1^WT (in parentheses)” value in series [11] was determined as 0.2 fold. Besides, the “Fold change of IC50 against HIV-1^67-75 compared with HIV-1^WT (in parentheses)” value in [6] (MT-4 cells, MTT assay) was determined as 0.9 fold. Moreover, the “Fold change of IC50 against HIV-1^T215F compared with HIV-1^WT (in parentheses)” value in [12] is on record as 0.3 fold. Further, the IC50 in [12] (read-out: Anti-HIV-1 IC50 against HIV-1^T215F) was 0.003 µM; in series [3], 0.0091 ± 0.0073 µM; in series [13] (read-out: Anti-HIV-1 IC50 against HIV-1^M184V), 0.0117 ± 0.0024 µM. The “Fold change of IC50 against HIV-1^M184V compared with HIV-1^WT (in parentheses)” value in series [13] stood at 1.3 fold. In addition, the “Activity against HIV-1EFdA^R (in words)” value in series [7] was “favorable activity”.
`CC[C@]1(CO)O[C@@H](n2cnc3c(O)nc(N)nc32)C[C@@H]1O` [EtdG, 4′-ethyl-2′-deoxyguanosine] gave a CC50 in [1] of 47 ± 3.2 µM. Also, in [2], the “S.I. with (CC50/IC50^WT)” value is listed as 8,390.
For `Nc1nc(F)nc2c1ncn2[C@H]1C[C@H](O)[C@](CO)(CF)O1` [FMFdA, 4′-fluoromethyl-2-fluoro-2′-deoxyadenosine], in that order: 6.6 ± 0.5 µM and 260.
Turning to `N#C[C@]1(CO)O[C@@H](n2cnc3c(N)nc(N)nc32)C[C@@H]1O` [CAdA, 4′-cyano-2-amino-2′-deoxyadenosine], the “Anti-HIV-1 activity (in words)” value in [4] is “sub nano molar”. The compound also gave a CC50 in [1] of 3.5 ± 1.2 µM. In [2], the “S.I. with (CC50/IC50^WT)” value was 17,500. In addition, in series [5], the “Anti-HBV activity (in words)” value was “sub nano molar”. For the same compound, the “Activity against HIV-1EFdA^R (in words)” value in [7] is given as “favorable activity”.
On to `C#C[C@]1(CO)O[C@@H](n2cnc3c(=O)[nH]c(N)nc32)C[C@@H]1O` [EdG, 4′-ethynyl-2′-deoxyguanosine], for which the cytotoxic concentration (CC50) in series [1] worked out at 7 µM. Moreover, in series [2], the “S.I. with (CC50/IC50^WT)” value is reported as 4,350. Moreover, the “Activity against HIV-1EFdA^R (in words)” value in series [7] is on record as “favorable activity”.
Turning to `CNc1nc(N)nc2c1ncn2[C@H]1C[C@H](O)[C@](CO)(CF)O1` [FMAMdA, 4′-fluoromethyl-2-amino-N6-methyl-2′-deoxyadenosine], the CC50 in series [1] was over 100 µM. The “S.I. with (CC50/IC50^WT)” value in [2] is over 600.
With `C=C[C@]1(CO)O[C@@H](n2cnc3c(N)nc(N)nc32)C[C@@H]1O` [VAdA, 4′-vinyl-2-amino-2′-deoxyadenosine], in series [1], the CC50 came to 20.6 ± 3.2 µM. The “S.I. with (CC50/IC50^WT)” value in series [2] is 4,790. Besides, in series [7], the IC50 worked out at 0.804 µM and the “Fold change of IC50 against HIV-1EFdA^R compared with HIV-1^WT” value is 190 fold.
In the case of `C#C[C@]1(COP(=O)(O)OP(=O)(O)OP(=O)(O)O)O[C@@H](n2cnc3c(N)nc(F)nc32)C[C@@H]1O` [EFdA-TP, EFdA-triphosphate], the Intracellular half-life in series [14] is at least 17 h.
